Experimental data published in ChEMBL document CHEMBL5096186, “Design, Synthesis, and Biological Evaluation of Novel Pyrimido[4,5-b]indole Derivatives Against Gram-Negative Multidrug-Resistant Pathogens” (J Med Chem, 2021).
≈ marks a conversion by molar mass, not a printed value.

Key:
[1] = system: Staphylococcus aureus; assay: Antibacterial activity against methicillin-sensitive Staphylococcus aureus strains 15 1 to 4 assessed as reduction in bacterial growth incubated for 18 to 20 hrs by CLSI based microdilution method; format: functional; settings: time 18-20 hrs
In short: (§1)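 Broth microdilution per CLSI. Compounds dissolved in DMSO (levofloxacin and meropenem in water) as 64 μg/mL stock, then serial twofold dilutions in broth giving 64 to 0.008 μg/mL. […] Clinical isolates tested as several strains per group; racemic GP-1 served as positive control; values given as MIC ranges.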

[2] = system: Staphylococcus epidermidis; assay: Antibacterial activity against methicillin-sensitive Staphylococcus epidermidis strains 15 1 to 4 assessed as reduction in bacterial growth incubated for 18 to 20 hrs by CLSI based microdilution method; format: functional; settings: time 18-20 hrs; in short: as §1
[3] = system: Escherichia coli; assay: Antibacterial activity against ESBL-producing Escherichia coli ATCC 35218 strains 15 1 to 3 assessed as reduction in bacterial growth incubated for 18 to 20 hrs by CLSI based microdilution method; format: functional; settings: time 18-20 hrs
In short: (§2)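 CLSI broth microdilution. Compounds in DMSO (levofloxacin and meropenem in water), serial twofold dilutions in broth, 64 to 0.008 μg/mL. […] Results reported as MIC ranges across strains.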

[4] = system: Escherichia coli; assay: Antibacterial activity against Escherichia coli ATCC 35218 strains 15 1 to 3 assessed as reduction in bacterial growth incubated for 18 to 20 hrs by CLSI based microdilution method; format: functional; settings: time 18-20 hrs; in short: as §2
[5] = system: Pseudomonas aeruginosa; assay: Antibacterial activity against multidrug resistant Pseudomonas aeruginosa strains 15 1 to 3 assessed as reduction in bacterial growth incubated for 18 to 20 hrs by CLSI based microdilution method; format: functional; settings: time 18-20 hrs; in short: as §1
[6] = molecular target: hERG (KCNH2) potassium channel (Homo sapiens, UniProt Q12809); assay: Inhibition of hERG potassium channel assessed as maximum inhibition rate at 40 uM at -80 mV holding potential incubated for 120 seconds by whole cell-automated voltage clamp analysis assay relative to control; format: toxicity; settings: time 120 sec
In short: (§3)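 Automated whole-cell patch clamp, holding potential −80 mV. Voltage protocol applied every 20 s. Baseline set with external solution containing 0.1% DMSO and stabilised 3 min. Compound applied until steady state, at least 3 min, then washout. Maximum tested concentration 40 μM, or 3 μM for cisapride as positive control.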

[7] = molecular target: Voltage-gated inwardly rectifying potassium channel KCNH2 (Homo sapiens, UniProt Q12809); assay: Inhibition of hERG potassium channel assessed as […] at -80 mV holding potential incubated for 120 seconds by whole cell-automated voltage clamp analysis assay; format: toxicity; in short: as §3
[8] = system: Escherichia coli; assay: Antibacterial activity against ESBL-producing multidrug resistant Escherichia coli assessed as reduction in bacterial growth incubated for 18 to 20 hrs by CLSI based microdilution method; format: functional; settings: time 18-20 hrs; in short: as §1
[9] = system: Escherichia coli; assay: Antibacterial activity against multidrug resistant wild type Escherichia coli ATCC BAA-2340 assessed as reduction in bacterial growth incubated for 18 to 20 hrs by CLSI based microdilution method; format: functional; settings: time 18-20 hrs; in short: as §1
[10] = system: Escherichia coli; assay: Antibacterial activity against multidrug resistant wild type Escherichia coli NCTC 13353 assessed as reduction in bacterial growth incubated for 18 to 20 hrs by CLSI based microdilution method; format: functional; settings: time 18-20 hrs; in short: as §1
[11] = system: Klebsiella pneumoniae; assay: Antibacterial activity against KPC2-producing multidrug resistant Klebsiella pneumoniae assessed as reduction in bacterial growth incubated for 18 to 20 hrs by CLSI based microdilution method; format: functional; settings: time 18-20 hrs; in short: as §1
[12] = system: Klebsiella pneumoniae; assay: Antibacterial activity agains wild type Klebsiella pneumoniae ATCC BAA-1705 assessed as reduction in bacterial growth incubated for 18 to 20 hrs by CLSI based microdilution method; format: functional; settings: time 18-20 hrs; in short: as §2
[13] = system: Klebsiella pneumoniae; assay: Antibacterial activity agains wild type Klebsiella pneumoniae ATCC BAA-2470 assessed as reduction in bacterial growth incubated for 18 to 20 hrs by CLSI based microdilution method; format: functional; settings: time 18-20 hrs; in short: as §1
[14] = system: Acinetobacter baumannii; assay: Antibacterial activity agains OXA23-producing multidrug resistant Acinetobacter baumannii assessed as reduction in bacterial growth incubated for 18 to 20 hrs by CLSI based microdilution method; format: functional; settings: time 18-20 hrs; in short: as §1
[15] = system: Acinetobacter baumannii; assay: Antibacterial activity against wild type Acinetobacter baumannii NCTC 13304 assessed as reduction in bacterial growth incubated for 18 to 20 hrs by CLSI based microdilution method; format: functional; settings: time 18-20 hrs; in short: as §1
[16] = system: Pseudomonas aeruginosa; assay: Antibacterial activity against IMP4-producing multidrug resistant Pseudomonas aeruginosa assessed as reduction in bacterial growth incubated for 18 to 20 hrs by CLSI based microdilution method; format: functional; settings: time 18-20 hrs; in short: as §1
[17] = system: Pseudomonas aeruginosa; assay: Antibacterial activity against wild type Pseudomonas aeruginosa ATCC 27853 assessed as reduction in bacterial growth incubated for 18 to 20 hrs by CLSI based microdilution method; format: functional; settings: time 18-20 hrs; in short: as §2
[18] = Metabolic stability in rat liver microsome assessed as elimination half life at 0.1 uM in presence of NADPH incubated upto 60 mins by LC-MS/MS analysis; format: ADME; settings: liver microsomes, read-out: beta t1/2
In short: (§4)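 Compound at 0.1 μM final, in 0.01% DMSO with 0.005% BSA. Incubated with rat or human liver microsomes at 0.33 mg/mL in 0.1 M Tris-HCl, pH 7.4, with 5 mM MgCl₂ and 1 mM NADPH, at 37 °C. Samples at 0, 7, 17, 30 and 60 min quenched with cold methanol and analysed by LC-MS/MS. Half-life, Cl_int and MF% derived as previously described.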

[19] = Metabolic stability in human liver microsome assessed as elimination half life at 0.1 uM in presence of NADPH incubated upto 60 mins by LC-MS/MS analysis; format: ADME; settings: liver microsomes, read-out: beta t1/2; in short: as §4
[20] = Metabolic stability in rat liver microsome assessed as intrinsic clearance at 0.1 uM in presence of NADPH incubated upto 60 mins by LC-MS/MS analysis; format: ADME; settings: microsomes, 1 h; in short: as §4
[21] = Metabolic stability in human liver microsome assessed as intrinsic clearance at 0.1 uM in presence of NADPH incubated upto 60 mins by LC-MS/MS analysis; format: ADME; settings: microsomes, 1 h; in short: as §4
[22] = Metabolic stability in rat liver microsome assessed as metabolic bioavailability at 0.1 uM in presence of NADPH incubated upto 60 mins by LC-MS/MS analysis; format: ADME; settings: liver microsomes; in short: as §4
[23] = Metabolic stability in human liver microsome assessed as metabolic bioavailability at 0.1 uM in presence of NADPH incubated upto 60 mins by LC-MS/MS analysis; format: ADME; settings: liver microsomes; in short: as §4
[24] = AUC (0 to infinity) in Sprague-Dawley rat at 4 mg/kg, iv measured upto 24 hrs by LC-MS/MS analysis; format: ADME, organism-based; set-up: time < 24 hrs, dose 4 mg/kg, route iv; settings: in vivo
In short: (§5)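 Male Sprague-Dawley rats, n = 3 per group, single intravenous dose. For 4 mg/kg: 180–280 g rats, vehicle 5% DMSO + 5% EtOH + 40% PEG300 + 50% saline, blood from the retrobulbar vein at 0.05–24 h. For 5 and 20 mg/kg: 180–300 g rats, vehicle 5% DMSO + 5% solutol + 90% saline, sampled at 0.083–24 h. Plasma quantified by LC/MS/MS. Parameters from mean plasma concentration by noncompartmental analysis; values are mean ± standard deviation.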

[25] = Elimination half life in Sprague-Dawley rat at 4 mg/kg, iv measured upto 24 hrs by LC-MS/MS analysis; format: ADME, organism-based; settings: in vivo, read-out: beta t1/2 (converted); in short: as §5
[26] = MRT in Sprague-Dawley rat at 4 mg/kg, iv measured upto 24 hrs by LC-MS/MS analysis; format: ADME, organism-based; settings: in vivo; in short: as §5
[27] = Clearance in Sprague-Dawley rat at 4 mg/kg, iv measured upto 24 hrs by LC-MS/MS analysis; format: ADME, organism-based; settings: in vivo; in short: as §5
[28] = Volume of distribution at the steady state in Sprague-Dawley rat at 4 mg/kg, iv measured upto 24 hrs by LC-MS/MS analysis; format: ADME, organism-based; settings: in vivo, read-out: Vdss; in short: as §5
[29] = AUC (0 to infinity) in Sprague-Dawley rat at 5 mg/kg, iv measured upto 24 hrs by LC-MS/MS analysis; format: ADME, organism-based; set-up: time < 24 hrs, dose 5 mg/kg, route iv; settings: in vivo; in short: as §5
[30] = Elimination half life in Sprague-Dawley rat at 5 mg/kg, iv measured upto 24 hrs by LC-MS/MS analysis; format: ADME, organism-based; settings: in vivo, read-out: beta t1/2 (converted); in short: as §5
[31] = MRT in Sprague-Dawley rat at 5 mg/kg, iv measured upto 24 hrs by LC-MS/MS analysis; format: ADME, organism-based; settings: in vivo; in short: as §5
[32] = Clearance in Sprague-Dawley rat at 5 mg/kg, iv measured upto 24 hrs by LC-MS/MS analysis; format: ADME, organism-based; settings: in vivo; in short: as §5
[33] = Volume of distribution at the steady state in Sprague-Dawley rat at 5 mg/kg, iv measured upto 24 hrs by LC-MS/MS analysis; format: ADME, organism-based; settings: in vivo, read-out: Vdss; in short: as §5

Sequence of Voltage-gated inwardly rectifying potassium channel KCNH2 (Q12809 whole entry): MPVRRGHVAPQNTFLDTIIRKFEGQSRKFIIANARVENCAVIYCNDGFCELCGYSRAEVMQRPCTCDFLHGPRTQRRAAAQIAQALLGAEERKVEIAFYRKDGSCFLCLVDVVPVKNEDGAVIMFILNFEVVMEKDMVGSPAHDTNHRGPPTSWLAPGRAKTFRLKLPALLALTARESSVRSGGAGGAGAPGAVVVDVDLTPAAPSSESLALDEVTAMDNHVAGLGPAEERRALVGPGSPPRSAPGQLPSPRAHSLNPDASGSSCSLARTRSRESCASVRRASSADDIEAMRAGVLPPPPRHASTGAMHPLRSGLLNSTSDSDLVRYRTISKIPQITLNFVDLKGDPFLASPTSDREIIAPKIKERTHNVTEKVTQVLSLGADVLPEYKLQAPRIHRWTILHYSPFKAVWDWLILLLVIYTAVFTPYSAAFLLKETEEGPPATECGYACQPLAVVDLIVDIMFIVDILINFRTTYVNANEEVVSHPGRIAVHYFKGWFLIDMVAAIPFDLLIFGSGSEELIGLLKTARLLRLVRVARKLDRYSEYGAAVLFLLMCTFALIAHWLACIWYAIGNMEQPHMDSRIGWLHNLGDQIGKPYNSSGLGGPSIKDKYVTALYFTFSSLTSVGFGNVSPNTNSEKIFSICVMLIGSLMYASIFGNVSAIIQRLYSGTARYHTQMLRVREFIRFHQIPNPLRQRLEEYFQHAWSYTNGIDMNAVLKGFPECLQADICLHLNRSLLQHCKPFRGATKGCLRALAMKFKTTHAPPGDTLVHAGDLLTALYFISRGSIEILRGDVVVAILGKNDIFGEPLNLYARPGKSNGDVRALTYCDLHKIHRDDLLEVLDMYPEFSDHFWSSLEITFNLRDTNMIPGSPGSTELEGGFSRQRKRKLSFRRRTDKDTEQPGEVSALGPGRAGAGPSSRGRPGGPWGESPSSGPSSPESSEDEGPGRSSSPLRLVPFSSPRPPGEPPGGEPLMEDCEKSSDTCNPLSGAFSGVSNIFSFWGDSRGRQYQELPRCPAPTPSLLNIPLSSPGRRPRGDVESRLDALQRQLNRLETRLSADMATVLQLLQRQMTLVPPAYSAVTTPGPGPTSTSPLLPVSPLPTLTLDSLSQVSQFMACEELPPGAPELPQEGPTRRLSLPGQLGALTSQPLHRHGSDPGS
Sequence of hERG (KCNH2) potassium channel (Q12809 whole entry): as above

## CNc1cc(F)cc2c1[nH]c1nc(Oc3cnc(C)nc3)nc(N3CC(=C(C)C(C)N)C3)c12 (racemic)
[1]
  MIC: < 0.008 µg/mL
[2]
  MIC: < 0.008 µg/mL
[3]
  MIC: 0.5 µg/mL (≈ 1.11 µM)
[4]
  MIC: 0.25 µg/mL (≈ 0.557 µM)
[5]
  MIC: 1 µg/mL (≈ 2.23 µM)
[6]
  inhibition at 2 min, 40 µM: 37%
[7]
  IC50: > 40 µM
[8]
  MIC: 0.5 µg/mL (≈ 1.11 µM)
[9]
  MIC: 0.5 µg/mL (≈ 1.11 µM)
[10]
  MIC: 0.25 µg/mL (≈ 0.557 µM)
[11]
  MIC: 2 µg/mL (≈ 4.46 µM)
[12]
  MIC: 8 µg/mL (≈ 17.8 µM)
[13]
  MIC: 2 µg/mL (≈ 4.46 µM)
[14]
  MIC: 0.25 µg/mL (≈ 0.557 µM)
[15]
  MIC: 0.5 µg/mL (≈ 1.11 µM)
[16]
  MIC: 4 µg/mL (≈ 8.92 µM)
[17]
  MIC: 2 µg/mL (≈ 4.46 µM)
[18]
  half-life at 0.1 µM: 0.278 h
[19]
  half-life at 0.1 µM: 8.23 h
[20]
  CLH: 126 mL/min/g
[21]
  CLH: 4.25 mL/min/g
[22]
  Fh at 1 h, 0.1 µM: 26.1%
[23]
  Fh at 1 h, 0.1 µM: 82.2%
[24]
  AUC(0-inf): 1510 ng·h/mL
[25]
  half-life: 5.7 h
[26]
  MRT: 4.7 h
[27]
  clearance: 44.1 mL/min/kg
[28]
  Vd: 12.3 L/kg

## CCNc1cc(F)cc2c1[nH]c1nc(Oc3cnc(C)nc3)nc(N3CC(=C(C)[C@@H](C)N)C3)c12
[8]
  MIC: 4 µg/mL (≈ 8.65 µM)
[9]
  MIC: 1 µg/mL (≈ 2.16 µM)
[10]
  MIC: 1 µg/mL (≈ 2.16 µM)
[11]
  MIC: > 8 µg/mL
[12]
  MIC: > 64 µg/mL
[13]
  MIC: > 64 µg/mL
[14]
  MIC: 2 µg/mL (≈ 4.32 µM)
[15]
  MIC: 2 µg/mL (≈ 4.32 µM)
[16]
  MIC: > 64 µg/mL
[17]
  MIC: > 64 µg/mL
[29]
  AUC(0-inf): 1290 ng·h/mL
[30]
  half-life: 6.7 h
[31]
  MRT: 4.3 h
[32]
  clearance: 64.7 mL/min/kg
[33]
  Vd: 16.7 L/kg
